6 compounds from ChEMBL document CHEMBL4368886, “Design, synthesis, and biological activity of novel ammonium salts containing sterically hindered phenolic fragment and phosphoryl group” (Medchemcomm, 2018) can be followed below.

The test system of data set [1] is Bacillus cereus. Kind of data set: Antimicrobial activity against Bacillus cereus ATCC 8035 measured every 24 hrs for 5 days by two-fold serial dilution method. The format is functional.
Data set [2] concerns Bacillus cereus. Kind of data set: Bactericidal activity against Bacillus cereus ATCC 8035 measured after 4 hrs. The note with it: ATCC 8035, 4 h. Type of data set: functional. In outline:
(§1)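 Microbicidal (bactericidal/fungicidal) concentration, killing of microbial cells, determined per literature procedures; tests in duplicate, repeated twice.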

The subject of data set [3] is Trichophyton mentagrophytes var. granulosum. Kind of data set: (§2) Bactericidal activity against Trichophyton mentagrophytes var. granulosum 1773 measured after 4 hrs. The format is functional. In short, it runs like this:
as §1

In data set [4] the test system is Staphylococcus aureus. Kind of data set: Antimicrobial activity against Staphylococcus aureus 209p measured every 24 hrs for 5 days by two-fold serial dilution method. Type of data set: functional.
A short description of data set [5]: Antioxidant activity assessed as ABAP free radical scavenging activity by measuring decrease in chemiluminescence intensity at 0.5 mM. The format is functional. Further details: scale not given: the % may be the effect or the level left. In outline: (§3)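 Chemiluminescent radical system of ABAP (2,2′-azobis(2-methylpropionamidine) dihydrochloride) plus luminol in buffer, total 1.000 mL; baseline recorded, then test substance added at 0.25, 0.50 or 1.00 mM; chemiluminescence intensity followed over time and expressed as percent of initial value. Ionol used as reference antioxidant.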

In data set [6] the test system is Staphylococcus aureus. Kind of data set: Bactericidal activity against Staphylococcus aureus 209p measured after 4 hrs. The format is functional. In outline: as §1
In data set [7] the test system is Pseudomonas aeruginosa. Kind of data set: Bactericidal activity against Pseudomonas aeruginosa ATCC 9027 measured after 4 hrs. Type of data set: functional. In short, it runs like this: as §1
For data set [8], the system named is Candida albicans. Kind of data set: Antimicrobial activity against Candida albicans 855-653 measured after 14 days by two-fold serial dilution method. Type of data set: functional.
The subject of data set [9] is Candida albicans. Kind of data set: Bactericidal activity against Candida albicans 855-653 measured after 4 hrs. Type of data set: functional. In short, it runs like this: as §1
Data set [10] deals with Trichophyton mentagrophytes. Kind of data set: Antimicrobial activity against Trichophyton mentagrophytes var. gypseum 1773 measured after 14 days by two-fold serial dilution method. Type of data set: functional.
Data set [11] deals with Pseudomonas aeruginosa. Kind of data set: Antimicrobial activity against Pseudomonas aeruginosa ATCC 9027 measured every 24 hrs for 5 days by two-fold serial dilution method. The format is functional.
The test system of data set [12] is Escherichia coli. Kind of data set: Bactericidal activity against Escherichia coli CDC F-50 measured after 4 hrs. The format is functional. In short, it runs like this: as §1
The nature of data set [13]: Antioxidant activity assessed as ABAP free radical scavenging activity by measuring decrease in chemiluminescence intensity at 0.25 mM. Type of data set: functional. Further details: scale not given: the % may be the effect or the level left. In outline:
as §3

For data set [14], the system named is Aspergillus niger. Kind of data set: Antimicrobial activity against Aspergillus niger BKMF-1119 measured after 14 days by two-fold serial dilution method. The format is functional, organism-based.
Data set [15] is described as follows: Antioxidant activity assessed as ABAP free radical scavenging activity by measuring decrease in chemiluminescence intensity at 1 mM measured after 600 secs. Further details: scale not given: the % may be the effect or the level left. The format is functional. In short, it runs like this: as §3
For data set [16], the system named is Escherichia coli. Kind of data set: Antimicrobial activity against Escherichia coli CDC F-50 measured every 24 hrs for 5 days by two-fold serial dilution method. Type of data set: functional.
The subject of data set [17] is Aspergillus niger. Kind of data set: Bactericidal activity against Aspergillus niger BKMF-1119 measured after 4 hrs. The format is functional, organism-based. In outline: as §1
Data set [18] can be described thus: Antioxidant activity assessed as ABAP free radical scavenging activity by measuring decrease in chemiluminescence intensity at 0.5 mM measured after 500 secs. The format is functional. In outline: as §3
Data set [19] relates to WI-38. Kind of data set: Cytotoxicity against human WI38 cells assessed as reduction in cell viability at 0.7 to 11.3 uM by Cytell imaging analysis. Type of data set: cell-based. To be noted: wi-38, 11.3 µM. In outline: (§4)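 WI-38 human embryonic lung and Chang liver cells exposed to compounds at three concentrations each (0.70–47.0 μM range, spanning antimicrobial concentrations); cytotoxicity read as number of viable cells counted.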

The nature of data set [20]: Cytotoxicity against human Chang cells assessed as reduction in cell viability at 0.7 to 11.3 uM by Cytell imaging analysis. The format is cell-based. In outline: as §4
Data set [21] can be described thus: Antioxidant activity assessed as ABAP free radical scavenging activity by measuring decrease in chemiluminescence intensity at 0.25 mM measured after 400 secs. The format is functional. In outline: as §3
Data set [22] in a line: Cytotoxicity against human Chang cells assessed as reduction in cell viability at 47 uM by Cytell imaging analysis. Type of data set: cell-based. In outline:
as §4

Data set [23] in a line: Antioxidant activity assessed as ABAP free radical scavenging activity by measuring decrease in chemiluminescence intensity at 1 mM. The format is functional. Also on record: scale not given: the % may be the effect or the level left. In outline:
as §3

Data set [24] concerns WI-38. Kind of data set: Cytotoxicity against human WI38 cells assessed as reduction in cell viability at 47 uM by Cytell imaging analysis. Type of data set: cell-based. To be noted: wi-38, 47 µM. In outline:
as §4

Data set [25] can be described thus: as §2. Type of data set: functional. To be noted: Trichophyton mentagrophytes, 1773, 4 h. In outline:
as §1

In brackets after ≈: the same amount, converted by molar mass. Activity calls are given as the source filed them. No cut-off for these calls is given here.

Take `CCOP(=O)(OCC)C(NCCC[N+](C)(C)CC)c1cc(C(C)(C)C)c(O)c(C(C)(C)C)c1` (stereo not drawn): the minimal inhibitory concentration (MIC) (in general, the least concentration at which growth counts as inhibited) with Bacillus cereus [1] is 221 µM; against Bacillus cereus [2], 221 µM; in the data set with Staphylococcus aureus [4], 442 µM; in the data set on Staphylococcus aureus [6] it was 442 µM; against Candida albicans [9] (855-653, 4 h), above 500 µM. Further, the MIC entry (in data set [3]; with Pseudomonas aeruginosa [7]; in the data set on Candida albicans [8]; in [10]; in the data set with Pseudomonas aeruginosa [11]; in the data set on Escherichia coli [12]) was “inactive” in each case. Moreover, the MIC result in the data set on Aspergillus niger [14], with Escherichia coli [16] and with Aspergillus niger [17] was “inactive” in each case. In addition, the figures for the Activity in data set [5], in data set [13] and in data set [15] were 26%, 44% and 26%, respectively.

`CCCCCCCCCC[N+](C)(C)CCCNC(c1cc(C(C)(C)C)c(O)c(C(C)(C)C)c1)P(=O)(OC(C)C)OC(C)C.[Br-]` (stereo not drawn): the MIC in the data set on Bacillus cereus [1] is 2.7 µM; against Bacillus cereus [2], 177 µM; against Staphylococcus aureus [4] it was 0.7 µM; against Staphylococcus aureus [6] it was 1.3 µM; in the data set on Pseudomonas aeruginosa [7] (ATCC 9027, 4 h) it was 44.3 µM; in the data set on Candida albicans [8] (855-653, 336 h) it was 11 µM. The MIC turned out to be 11 µM with Candida albicans [9] (855-653, 4 h); 22 µM in the data set on Pseudomonas aeruginosa [11]; 177 µM in the data set on Escherichia coli [12] (CDC F-50, 4 h); 44.3 µM against Escherichia coli [16]. The MIC result (in data set [3]; in [10]; in the data set on Aspergillus niger [14]; in the data set on Aspergillus niger [17]) was “inactive” in each case. In addition, the outcome in data set [18] and in data set [21] was Active. The Activity was 26% in data set [5]; “Non-Toxic” with WI-38 [19]; 44% in data set [13]; “Non-Toxic” in data set [20]; 26% in data set [15].

In the case of `CCCCCCCCCC[N+](C)(C)CCNC(c1cc(C(C)(C)C)c(O)c(C(C)(C)C)c1)P(=O)(OCC)OCC.[Br-]` (stereo not drawn), the MIC against Bacillus cereus [1] turned out to be 2.9 µM; in the data set with Bacillus cereus [2], 2.9 µM; with Staphylococcus aureus [4], 2.9 µM; in the data set on Staphylococcus aureus [6] it was 2.9 µM; with Candida albicans [8] (855-653, 336 h), 47 µM; against Candida albicans [9] (855-653, 4 h) it was 47 µM. Further, the MIC in the data set with Pseudomonas aeruginosa [11] is 94.1 µM; against Escherichia coli [12] (CDC F-50, 4 h), 188 µM; against Escherichia coli [16], 94.1 µM. Besides, the Activity result in [22] is “Toxic”; in data set [23], 20%; in data set [5] it was 26%; in the data set with WI-38 [19], “Non-Toxic”; with WI-38 [24], “Toxic”; in [13], 44%. In addition, the Activity entry in [20] was “Non-Toxic”. The MIC entry (in data set [3]; in the data set with Pseudomonas aeruginosa [7]; in data set [10]; in the data set on Aspergillus niger [14]; with Aspergillus niger [17]) was “inactive” in each case.

With `CCCCCCCCCC[N+](C)(C)CCNC(c1cc(C(C)(C)C)c(O)c(C(C)(C)C)c1)P(=O)(OC(C)C)OC(C)C.[Br-]` (stereo not drawn), the minimum inhibitory concentration (MIC) against Bacillus cereus [1] was determined as 5.6 µM; in the data set on Bacillus cereus [2] it was 90 µM; in the data set on Staphylococcus aureus [4] it was 2.7 µM; in the data set on Staphylococcus aureus [6], 5.6 µM; in the data set with Candida albicans [8] (855-653, 336 h), 11.3 µM; in the data set with Candida albicans [9] (855-653, 4 h), 11.3 µM. For the same compound, the MIC result (in [3]; in the data set with Pseudomonas aeruginosa [7]; in data set [10]; in the data set on Pseudomonas aeruginosa [11]; with Escherichia coli [12]; in the data set on Aspergillus niger [14]) was “inactive” each time. Also, the MIC result in the data set with Escherichia coli [16] and in the data set with Aspergillus niger [17] was “inactive” throughout. The Activity entry (in the data set with WI-38 [19]; in data set [20]) was “Non-Toxic” throughout.

Turning to `CC(=O)N1CCN(c2ccc(OCC3COC(Cn4ccnc4)(c4ccc(Cl)cc4Cl)O3)cc2)CC1` (stereo not drawn) [KETOCONAZOLE], the MIC in data set [25] came to 15.2 µM (≈ 8.08 µg/mL); in the data set with Candida albicans [8] (855-653, 336 h), 7.6 µM (≈ 4.04 µg/mL); in the data set on Candida albicans [9] (855-653, 4 h) it was 15.2 µM (≈ 8.08 µg/mL); in data set [10] (var. gypseum 1773, 336 h) it was 7.6 µM (≈ 4.04 µg/mL).

For `CCCCCCCCCCCC[N+](C)(C)CCCNC(=O)CCc1cc(C(C)(C)C)c(O)c(C(C)(C)C)c1`, the MIC turned out to be 206 µM against Bacillus cereus [1], 206 µM in the data set with Bacillus cereus [2], 102 µM with Staphylococcus aureus [4] and 102 µM in the data set with Staphylococcus aureus [6]. In addition, the MIC result (in data set [3]; in the data set on Pseudomonas aeruginosa [7]; in the data set with Candida albicans [8]; in the data set on Candida albicans [9]; in data set [10]; in the data set with Pseudomonas aeruginosa [11]) was “inactive” each time. For the same compound, the MIC result in the data set on Escherichia coli [12], with Aspergillus niger [14], in the data set with Escherichia coli [16] and with Aspergillus niger [17] was “inactive” each time.
